Laboratory results taken from publication PMC3535268 (Journal of neuroscience methods, 2011).
Like-named read-outs stand apart in the source and are kept apart here.

Columns and labels:
Assay type in all cases: biochemical, Fischer 344 rats
[1] = test system: Complex II dependent oxygen consumption; details: log dose response; no observed differences across brain regions
Method in brief: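 Brain regions dissected from 16-week male rats; mitochondria purified by differential centrifugation, nitrogen disruption at 1200 psi and Ficoll gradient. Wells got 2.5 or 5 μg protein, were spun 200 × g, and were overlaid with respiration buffer pH 7.2 at 37 °C. […] 5–6 rats/group; two-way ANOVA.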

Mitochondrial Complex I = Mitochondrial Complex I (Rattus norvegicus, UniProt P03889+Q641Y2); assay: Mitochondrial Complex I enzyme activity assay
Chain of Mitochondrial Complex I (Q641Y2 34-463): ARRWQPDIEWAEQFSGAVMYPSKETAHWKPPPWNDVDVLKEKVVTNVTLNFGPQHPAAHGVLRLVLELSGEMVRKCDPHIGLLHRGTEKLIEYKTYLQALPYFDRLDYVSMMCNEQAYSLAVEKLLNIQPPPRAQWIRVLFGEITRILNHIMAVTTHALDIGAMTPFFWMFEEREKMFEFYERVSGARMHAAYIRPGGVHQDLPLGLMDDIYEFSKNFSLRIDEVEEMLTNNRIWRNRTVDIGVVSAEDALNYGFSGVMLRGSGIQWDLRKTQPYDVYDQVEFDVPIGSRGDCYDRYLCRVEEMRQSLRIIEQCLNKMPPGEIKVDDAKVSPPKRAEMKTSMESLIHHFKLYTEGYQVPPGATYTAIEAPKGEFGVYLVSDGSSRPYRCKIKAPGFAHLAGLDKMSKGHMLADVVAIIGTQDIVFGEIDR
Chain of Mitochondrial Complex I (P03889 whole entry): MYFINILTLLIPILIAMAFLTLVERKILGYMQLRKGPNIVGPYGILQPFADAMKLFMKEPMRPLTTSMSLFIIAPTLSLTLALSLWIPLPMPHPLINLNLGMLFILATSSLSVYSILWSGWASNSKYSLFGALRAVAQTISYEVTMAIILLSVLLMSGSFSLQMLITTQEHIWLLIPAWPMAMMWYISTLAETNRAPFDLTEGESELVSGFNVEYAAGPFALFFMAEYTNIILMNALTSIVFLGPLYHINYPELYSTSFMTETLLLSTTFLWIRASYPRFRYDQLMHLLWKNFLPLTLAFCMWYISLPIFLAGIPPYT

[2] = test system: Complex I driven oxygen consumption; details: cortical mitochondria
Method in brief: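 Cortical mitochondria were isolated by differential centrifugation, nitrogen bomb and Ficoll purification, then seeded on XF24 plates in respiration buffer (mannitol/sucrose/BSA/HEPES/MgCl/KH2PO4, pH 7.2, 37 °C). A modified protocol repeatedly measured O2 consumption in the same well after injecting low rotenone (10 fM, 10 pM, 10 nM; diluted in ethanol). 5–6 rats/group; two-way ANOVA with post hoc tests.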

Row | SMILES | effect on mitochondrial driven oxygen consumption (Complex II) [1] | IC50 (Mitochondrial Complex I) [nM] | effect on mitochondrial oxygen consumption ([2]; 10 pM rotenone, up to 8 min following exposure) | effect on mitochondrial oxygen consumption ([2]; 10 nM rotenone) | effect on mitochondrial oxygen consumption ([2]; 10 fM rotenone)
1 | O=C(O)CC(=O)O [malonate] | dose dependent decrease |  |  |  | 
2 | C=C(C)[C@H]1Cc2c(ccc3c2O[C@@H]2COc4cc(OC)c(OC)cc4[C@@H]2C3=O)O1 [rotenone] |  | 0.163 to 0.238 | did not result in any reduction in oxygen consumption | significant reduction in mitochondrial oxygen consumption immediately following exposure | no reduction in oxygen consumption
